The data set can be described thus: Toxicity liver stage against HepG2, at 10uM. Format: cell-based. On the set-up: test concentration 10 uM, cell line HepG2-A16-CD81EGFP. The note with it: human, HepG2-A16-CD81EGFP cells; read-out: INHIBITION
Put shortly:
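Uninfected HepG2-A16-CD81EGFP cells, 3 × 10^3 per well, 1536-well, plated on prespotted compound at 10 μM final, parasite-free screening media added to match infected plates; puromycin 10 μM positive, DMSO 0.5% negative; run in parallel with 48 h PbLuc assay at 37 °C, 5% CO2; viability by CellTiter-Glo luminescence, normalized to controls.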
For the compound `CC(C)N[C@@H]1CO[C@H](CNC(=O)Nc2ccccc2)[C@H]1O`, the cytotoxicity at 10 µM worked out at 1.53%.
With `Cc1ccc2nc(CSCC(=O)Nc3nnc(C(C)C)s3)cc(=O)n2c1` the figure was -4.44%.
On to `N#Cc1cccnc1OC1CCN(S(=O)(=O)c2ccc(Br)cc2)CC1`, for which the cytotoxicity at 10 µM stood at 3.61%.
As to `O=S(=O)(NCC(O)c1ccc2c(c1)CCO2)c1ccccc1F` (configuration not stated), the cytotoxicity at 10 µM is -8.25%.
As for `Cn1cc(C(=O)Nc2ccc(CC(=O)NCC(F)(F)F)cc2)nn1`, the cytotoxicity at 10 µM worked out at 10.8%.
Turning to `CCn1ncc2c1CN(C(=O)c1ccc3c(c1)OCO3)CC2COC` (configuration not stated), the cytotoxicity at 10 µM turned out to be 8.7%.
Turning to `Cc1noc(C2CN(S(C)(=O)=O)Cc3ccnn3C2)n1` (configuration not stated), the cytotoxicity at 10 µM worked out at 4.92%.
In the case of `COc1cccc(Cn2c(=O)n(C)c(=O)c3sccc32)c1`, the cytotoxicity at 10 µM worked out at 3.29%.
`Cc1cc(O)n(-c2ccccc2Cl)c(=O)c1C#N`: the cytotoxicity at 10 µM was determined as 2.96%.
Take `COCCC(=O)Nc1cnn(COc2ccc(F)cc2Cl)c1`: the cytotoxicity at 10 µM was -8.68%.
On to `Cc1nc(Nc2ncc(C)s2)cc(C2CCCN2S(C)(=O)=O)n1` (configuration not stated), for which the cytotoxicity at 10 µM was -37.6%.
As for `c1cc(-c2nc(C3CCN(Cc4ccsc4)CC3)no2)ccn1`, the cytotoxicity at 10 µM was -26.5%.
Consider `CC(=O)N1CCC(c2ccnc(Nc3cnccn3)n2)C1` (configuration not stated), for which the cytotoxicity at 10 µM was -0.182%.
In the case of `CC(C)(C)c1n[nH]cc1CN1CCc2nc3ccsc3c(=O)n2CC1` it was 6.12%.
With `Cc1ccc(OCCCNC(=O)C(C)Sc2nncn2C)cc1` (configuration not stated), the cytotoxicity at 10 µM was -45%.
As for `CCN1CCN(c2ccccc2NC(=O)NCc2ccon2)CC1`, the cytotoxicity at 10 µM came out at 10.4%.
Take `CN(Cc1ccco1)C(=O)C1CCCc2ccccc21` (configuration not stated): the cytotoxicity at 10 µM was 3.68%.
As for `NC(=O)CSCC(=O)NCC1CCCC1`, the cytotoxicity at 10 µM was 3.15%.
Regarding `Cc1cc(C)n(CC(C)NC(=O)NCc2c(C)cc(C)[nH]c2=O)n1` (configuration not stated), the cytotoxicity at 10 µM is -6.58%.
Turning to `N#Cc1cccc(CN2CCCC2c2ccc[nH]2)c1` (configuration not stated), the cytotoxicity at 10 µM was -11.9%.
For `CCN(CC)CC(=O)Nc1ccc(-n2ccc(C(N)=O)n2)cc1`, the cytotoxicity at 10 µM is -6.9%.
Turning to `CCN(C1CCN(Cc2ncc(C(C)(C)C)o2)CC1)S(C)(=O)=O`, the cytotoxicity at 10 µM was -4.15%.
With `CCC(CC)C(=O)Nc1ccc2oc(=O)n(CCN(C)C)c2c1`, the cytotoxicity at 10 µM is -13.7%.
As to `O=C1NCC2CN(Cc3ccccc3OCc3ccccn3)CCN12` (configuration not stated), the cytotoxicity at 10 µM was -1.36%.
With `COc1ccc(N(C(=O)c2ccccn2)C(C)C)cc1F`, the cytotoxicity at 10 µM was -1.26%.
Turning to `CS(=O)(=O)CCSCc1ccc(Br)c(F)c1`, the cytotoxicity at 10 µM was determined as 0.49%.
`O=C(C[S+]([O-])Cc1c(Cl)cccc1Cl)N1CCc2sccc2C1` (configuration not stated): the cytotoxicity at 10 µM was -7.23%.
Take `Cc1cccc(C(=O)N2CCN(CCC(C)C)CC2)n1`: the cytotoxicity at 10 µM was -3.53%.
Regarding `O=C(Nc1ccncc1)NC1CCN(c2ccccc2Cl)C1=O` (configuration not stated), the cytotoxicity at 10 µM was -43.6%.
With `CSCC(=O)Nc1nccn1Cc1ccc(Br)cc1`, the cytotoxicity at 10 µM is -45.8%.
With `COc1cc(N2C[C@@H]3COC[C@@H](Cc4nnc(C)o4)[C@@H]3C2)ncn1`, the cytotoxicity at 10 µM was -112%.
With `C=Cc1ccc(C(=O)N2CCCC(Nc3ccccc3)C2)cc1` (configuration not stated), the cytotoxicity at 10 µM is -9.01%.
In the case of `O=C(N[C@H]1CN(c2nc(CO)cs2)C[C@@H]1C1CC1)C1CCCCC1` it was -0.464%.
As to `CCc1ncc(C(=O)N(CCOC)Cc2nccs2)cn1`, the cytotoxicity at 10 µM is -1.47%.
`CCCS(=O)(=O)NCc1cccnc1Oc1ccc(C)c(F)c1F`: the cytotoxicity at 10 µM is -2.19%.
Consider `CCC(=O)Nc1cccc(C(=O)NCCC2=CSC3=NCCCN23)c1`, for which the cytotoxicity at 10 µM was 1.93%.
In the case of `Cc1cc(-c2nn(C)c(Cl)c2CN2CCC3(CC2)[C@H](O)C[C@@H]3O)no1` it was -5.66%; in that of `Cc1ccc2nc(-c3cnc(N)nc3)c(C)c(C(=O)N(C)C)c2c1`, -13.8%; in that of `CCCC(C)NCc1cccnc1N1CCN(c2ccccn2)CC1` (configuration not stated), 6.99%.
For `CSCCN1CCC(NC(=O)c2cccc(C3CCCNC3)c2)CC1` (configuration not stated), the cytotoxicity at 10 µM was determined as 0.49%.
For `CCO[C@H]1C[C@@H](O)C12CCN(C1Cc3ccccc3C1)CC2`, the cytotoxicity at 10 µM was determined as 4.54%.
For `CC(C)OC(=O)N1CCCC(c2nccn2Cc2ccncc2)C1` (configuration not stated), the cytotoxicity at 10 µM stood at 4.56%.
Consider `CSc1ncc(CNC(C)c2cnn(-c3ccc(F)cc3F)c2C)cn1` (configuration not stated), for which the cytotoxicity at 10 µM stood at 2.77%.
Consider `Cc1ccc(CN2CCN(Cc3ccncc3)CC2=O)cc1`, for which the cytotoxicity at 10 µM was -5.64%.
With `Cc1ncc(CC(=O)N2CCC3(CCC(=O)N(C4CC4)C3)CC2)c(=O)[nH]1`, the cytotoxicity at 10 µM is -45.1%.
For `CC1CCCN(Cc2ccc(C(N)=O)cc2)C1` (configuration not stated), the cytotoxicity at 10 µM was -10.4%.
As to `CC(C1CCN(Cc2cnn(C)c2C2CC2)CC1)N(C)C` (configuration not stated), the cytotoxicity at 10 µM was found to be 7.88%.
Consider `CN(C)CCn1ccnc1C1CCN(c2cc(N)nc(N)n2)CC1`, for which the cytotoxicity at 10 µM came out at 0.829%.
Turning to `Cc1nc[nH]c1-c1nccn1-c1ccc(C(N)=O)c(N2CCCC2)c1`, the cytotoxicity at 10 µM was 6.23%.
For `O=C(c1cccs1)N1CCC(n2nc(-c3ccco3)ccc2=O)CC1`, the cytotoxicity at 10 µM was -6.62%.
`COCC(=O)N1CCC(c2nccnc2Oc2cccnc2C)CC1`: the cytotoxicity at 10 µM was determined as 6.79%.
As to `COCc1cccc(CNCc2c(C(C)C)nn(C)c2N(C)C)c1`, the cytotoxicity at 10 µM was -7.16%.
In the case of `Cc1cc(C)c(CNC(=O)c2ccc3c(c2)CCC3)c(=O)[nH]1`, the cytotoxicity at 10 µM was determined as 0.983%.
For the compound `CNS(=O)(=O)c1ccc(CNC(=O)Nc2cn[nH]c2)cc1`, the cytotoxicity at 10 µM is -8.75%.
Turning to `Cc1cnn(CCNCC(O)COc2cc(Cl)ccc2Cl)c1` (configuration not stated), the cytotoxicity at 10 µM was 2.22%.
With `Cn1ncc2c1CCCC2NCc1cccc2c1OCCCO2` (configuration not stated), the cytotoxicity at 10 µM was -9.86%.
Take `O=C(CCc1ccccc1F)NS(=O)(=O)c1ccc2c(c1)OCCO2`: the cytotoxicity at 10 µM was -18.6%.
In the case of `Cc1ccn2ncc(C(=O)N3CCCC(n4cccn4)C3)c2n1` (configuration not stated) it was -24.3%; in that of `CCc1ncncc1C(=O)N1CCN(Cc2ccco2)CC1`, -4.91%.
`CN1CCN(C(=O)c2ccc(=O)n(C)c2)c2ccccc21`: the cytotoxicity at 10 µM is -11.5%.
As for `CCC(=O)NC1CCN(c2cccc(CC)c2)CC1`, the cytotoxicity at 10 µM is -4.16%.
In the case of `Cc1cccc(C)c1OCCNC(=O)NC(C)c1nncn1C` (configuration not stated) it was 7.8%; in that of `Cc1cc(C[C@@H]2COC[C@H]2NCc2ccc(Cl)c(Cl)c2)on1`, -5.44%; in that of `Cc1noc([C@@H]2CC[C@@H]3[C@@H](CCN3c3nnc(C)s3)O2)n1`, 9.28%.
In the case of `Cc1cnc(N2CCC3(CC2)CC3CNC(=O)C2CCC2)nc1` (configuration not stated), the cytotoxicity at 10 µM worked out at 38%.
Turning to `Cc1ccc2c(CC(=O)N(C)CCN(C)C)c(C)[nH]c2c1C`, the cytotoxicity at 10 µM was 8.42%.
For `CN1CCCCC12CCN(C(=O)c1cccn1C)CC2`, the cytotoxicity at 10 µM stood at 8.22%.
In the case of `O=C(COc1ccccc1)N1C[C@@H]2COC[C@]2(COc2cccnc2)C1`, the cytotoxicity at 10 µM was -100%.
Turning to `O=C(C1CCCCC1)N1CCC2(CCCN2CC2CC2)CC1`, the cytotoxicity at 10 µM is 3.56%.
On to `CCS(=O)(=O)N1CCOC2(CCCN(c3ccccn3)C2)C1` (configuration not stated), for which the cytotoxicity at 10 µM was 3.16%.
With `CN1[C@@H]2CC[C@H]1CN(C(=O)CCc1csc(N)n1)CC2` the figure was -0.0143%.
For `O=C(NCC1CCC(c2nnc(-c3cccnc3)o2)CC1)C1CC1` (configuration not stated), the cytotoxicity at 10 µM turned out to be 3.15%.
